Consider 51 compounds from ChEMBL document CHEMBL2413010, “Design and synthesis of 2-phenyl-1,4-dioxa-spiro[4.5]deca-6,9-dien-8-ones as potential anticancer agents starting from cytotoxic spiromamakone A” (Eur J Med Chem, 2013).

The subject of one assay is HeLa. Kind of assay: Ratio of spiromamakone A IC50 to compound IC50 for human HeLa cells assessed as cell survival after 48 hrs by WST-8 method. Format: functional.
Conditions: not given
In general terms: Tetrazolium dyes change colour on reduction, which living cells bring about.
Consider `O=C1C=C[C@@]2(C=C1Cl)OC[C@@H](c1ccc(I)cc1)O2` (mixture of isomers), for which the “Ratio IC50” value is on record as 15.

Another assay has as its system HeLa. Nature of the assay: Cytotoxicity against human HeLa cells assessed as cell survival after 48 hrs by WST-8 method. Type of assay: functional, cell-based. Particulars: Homo sapiens, HeLa, 48 h. Put shortly:
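HeLa cells grown in DMEM with 10% FBS, penicillin and streptomycin at 37 °C, 5% CO2. Cells seeded at 1.0 × 10³ per well and left overnight, then exposed for 48 h to compounds in DMSO at various concentrations, with DMSO as negative control. WST-8 added for 1 h at 37 °C; formazan read at 450 nm. IC50 taken as concentration giving 50% cell survival.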
What is called IC50 is the concentration that gives 50% inhibition. Consider `O=C1C=C[C@@]2(C=C1Cl)OC[C@@H](c1ccc(I)cc1)O2` (mixture of isomers), for which the half-inhibitory concentration (IC50) stood at 140 nM. The same measure, in the same setting: for `CCCOC(=O)c1ccc(-c2ccc(C3COC4(C=CC(=O)C=C4)O3)cc2)cc1` (racemic) the value was 820 nM; for `O=C1C=CC(=O)C12C(O)C=CC21Oc2cccc3cccc(c23)O1` (configuration not stated), 2200 nM; for `O=C1C=CC2(C=C1)OCC(c1ccc(-c3ccncc3)cc1)O2` (racemic), 4500 nM. Same read-out and setting: for `O=C1C=CC2(C=C1Cl)OCC(c1cccc(Br)c1)O2` (stereo in doubt) the value was 610 nM; for `O=C1C=CC2(C=C1)OCC(c1ccc(-c3ccsc3)cc1)O2` (racemic), 2500 nM; for `O=C1C=CC2(C=C1)OCC(c1ccc(-c3cncnc3)cc1)O2` (racemic), 3200 nM. Still for that read-out and setting: the value for `O=C1C=CC2(C=C1)OCC(c1ccc(-c3cccc(Cl)c3)cc1)O2` (racemic) was 1400 nM; that for `O=C1C=CC2(C=C1)OCC(c1cccc(-c3ccco3)c1)O2` (racemic) was 3200 nM. With `O=C1C=C[C@@]2(C=C1Cl)OC[C@@H](c1ccc(-c3cnc4ccccc4c3)cc1)O2` (racemic), the IC50 was determined as 2700 nM.

Turning to `O=C1C=CC2(C=C1)OCC(c1ccc(-c3cnc4ccccc4c3)cc1)O2` (racemic), the IC50 is 790 nM.

Take `O=C1C=CC2(C=C1)OCC(c1ccc(Br)cc1)O2` (racemic): the IC50 was 2400 nM. Take `O=C1C=CC2(C=C1)OCC(c1cccc(-c3cccc(F)c3)c1)O2` (racemic): the concentration for half-maximal inhibition (IC50) was 1600 nM.

With `O=C1C=CC2(C=C1)OCC(c1ccc(-c3ccccc3OCc3ccccc3)cc1)O2` (racemic), the IC50 is 960 nM. The same measure, in the same setting: for `O=C1C=C[C@@]2(C=C1Cl)OC[C@@H](c1ccc(-c3cccnc3)cc1)O2` (racemic) the value was 9400 nM. Same read-out and setting: the value for `O=C1C=CC2(C=C1)OCC(c1ccc(-c3cnccc3Cl)cc1)O2` (racemic) was 1300 nM; that for `O=C1C=CC2(C=C1)OCC(c1ccc(-c3ccoc3)cc1)O2` (racemic) was 2500 nM; that for `O=C1C=CC2(C=C1)OCC(c1cccc(-c3ccc(F)cc3)c1)O2` (racemic) was 670 nM. Still for that read-out and setting: the value for `CC(=O)Nc1ccc(-c2ccc(C3COC4(C=CC(=O)C=C4)O3)cc2)cc1` (racemic) was 900 nM; that for `CS(=O)(=O)c1ccc(-c2cccc(C3COC4(C=CC(=O)C=C4)O3)c2)cc1` (racemic) was 790 nM; that for `COC(=O)c1cc(-c2ccc(C3COC4(C=CC(=O)C=C4)O3)cc2)ccc1F` (racemic) was 1800 nM. `O=C1C=CC2(C=C1Cl)OCC(c1ccc(Cl)cc1)O2` (racemic; form 2): the IC50 amounted to 2700 nM. The same measure, in the same setting: for `CC(=O)Nc1ccc(-c2cccc(C3COC4(C=CC(=O)C=C4)O3)c2)cc1` (racemic) the value was 880 nM. On the same count and under the same terms, for `O=C1C=CC2(C=C1)OCC(c1cccc(I)c1)O2` (racemic) the value was 1600 nM; for `O=C1C=CC2(C=C1)OCC(c1ccc(-c3cccc(C(F)(F)F)c3)cc1)O2` (racemic), 800 nM; for `O=C1C=C[C@@]2(C=C1Cl)OC[C@@H](c1ccc(-c3ccncc3)cc1)O2` (racemic), 2300 nM. The same measure, in the same setting: the value for `O=C1C=CC2(C=C1)OCC(c1ccc(-c3cccnc3)cc1)O2` (racemic) was 1500 nM; that for `O=C1C=CC2(C=C1)OCC(c1ccc(I)cc1)O2` (racemic) was 1100 nM. Regarding `O=C1C=C[C@]2(C=C1Cl)OC[C@@H](c1ccc(I)cc1)O2` (relative stereo), the IC50 amounted to 2400 nM. On to `O=C1C=CC2(C=C1)OCC(c1cccc(-c3ccsc3)c1)O2` (racemic), for which the concentration for half-maximal inhibition (IC50) came to 910 nM. Still for that read-out and setting: the value for `O=C1C=CC2(C=C1)OCC(c1cccc(-c3cnccc3Cl)c1)O2` (racemic) was 1700 nM; that for `O=C1C=CC2(C=C1)OCC(c1cccc(-c3ccccc3)c1)O2` (racemic) was 1400 nM; that for `O=C1C=CC2(C=C1)OCC(c1cccc(-c3cccc4ccccc34)c1)O2` (racemic) was 1300 nM. For `O=C1C=C[C@@]2(C=C1Cl)OC[C@@H](c1ccc(-c3cncnc3)cc1)O2` (racemic), the IC50 amounted to 4600 nM. In the case of `O=C1C=CC2(C=C1Cl)OCC(c1cccc(I)c1)O2` (racemic; form 2), the half-inhibitory concentration (IC50) worked out at 1600 nM.

For `O=C1C=CC2(C=C1)OCC(c1cccc(-c3cccc(Cl)c3)c1)O2` (racemic), the IC50 is 1800 nM. Still for that read-out and setting: for `O=C1C=CC2(C=C1)OCC(c1ccc(-c3cccc(C(=O)O)c3)cc1)O2` (racemic) the value was 3100 nM; for `COC(=O)c1cccc(-c2ccc(C3COC4(C=CC(=O)C=C4)O3)cc2)c1` (racemic), 1500 nM; for `O=C1C=CC2(C=C1)OCC(c1ccc(-c3ccc(C(=O)O)cc3)cc1)O2` (racemic), 1700 nM. `O=C1C=CC2(C=C1)OCC(c1cccc(-c3ccc(Cl)cc3)c1)O2` (racemic): the IC50 amounted to 850 nM. In the case of `COC(=O)c1ccc(-c2ccc(C3COC4(C=CC(=O)C=C4)O3)cc2)cc1` (racemic), the IC50 amounted to 2600 nM. The same measure, in the same setting: the value for `CS(=O)(=O)c1ccc(-c2ccc(C3COC4(C=CC(=O)C=C4)O3)cc2)cc1` (racemic) was 1700 nM. On to `O=C1C=CC2(C=C1)OCC(c1cccc(-c3ccc4ccccc4c3)c1)O2` (racemic), for which the half-maximal inhibitory concentration (IC50) came out at 1300 nM. `CN(C)c1ccc(-c2ccc(C3COC4(C=CC(=O)C=C4)O3)cc2)cc1` (racemic): the concentration for half-maximal inhibition (IC50) was 3500 nM.

Regarding `CCCOC(=O)c1cccc(-c2ccc(C3COC4(C=CC(=O)C=C4)O3)cc2)c1` (racemic), the concentration for half-maximal inhibition (IC50) amounted to 800 nM. Take `O=C1C=CC2(C=C1)OCC(c1cccc(-c3cnc4ccccc4c3)c1)O2` (racemic): the 50% inhibitory concentration (IC50) was 2400 nM.

Still in this assay, the particulars now being: hela.
For the compound `O=C1C=CC2(C=C1Cl)OCC(c1ccc(Br)cc1)O2` (mixture of isomers), the IC50 was 4500 nM.

Turning to `O=C1C=CC2(C=C1Cl)OCC(c1cccc(Br)c1)O2` (racemic), the half-inhibitory concentration (IC50) is 640 nM. Same read-out and setting: for `O=C1C=CC2(C=C1Cl)OCC(c1cccc(I)c1)O2` (racemic; form 1) the value was 1500 nM; for `O=C1C=CC2(C=C1Cl)OCC(c1ccc(Br)cc1)O2` (stereo in doubt), 2100 nM; for `O=C1C=CC2(C=C1Cl)OCC(c1ccc(Cl)cc1)O2` (racemic; form 1), 2900 nM.
